Screening data from PubChem BioAssay.
This is a sample that favours compounds with a hit; in the whole collection about 2.2% have one here.
RBBP9 inhibitor: inhibitors of human serine hydrolase RBBP9. recombinant RBBP9, FP-Rh probe fluorescence polarization. AID 1515. inhibition, % at 7.94 µM. 220,000 tested, 0.2% active. O75884;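 active means inhibition above the campaign mean of all tested compounds plus 3 SD, cut at about 14% in these data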;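 further: plate controls were DMSO wells with RBBP9 for no effect and wells lacking RBBP9 protein for full effect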
Target sequence (O75884 whole entry, looked up): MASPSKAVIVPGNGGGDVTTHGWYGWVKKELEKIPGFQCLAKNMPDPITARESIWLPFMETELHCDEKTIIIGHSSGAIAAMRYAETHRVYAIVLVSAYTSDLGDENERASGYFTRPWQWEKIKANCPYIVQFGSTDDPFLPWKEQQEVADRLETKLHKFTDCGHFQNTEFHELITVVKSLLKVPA
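Test system: recombinant human RBBP9; Timing: 30 min then 45 min, 25 °C; Detection: fluorescence polarization; Control set: RBBP9 with DMSO as uninhibited control, no-protein wells as full inhibition; Compound dosing: one concentration, 7.94 µM nominal, 0.794% DMSO; Probe or stimulus: FP-Rh activity-based probe, 375 nM before mixing.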
EBV gp42 block: blocks Epstein-Barr virus glycoprotein 42 binding. AID 1085. Fluorescence polarization binding assay, mP read-out. inhibition, % (tested at 21.74 µM). 220,000 tested, 0.42% active. Q1HVG2; in the data active means inhibition above about 50%
Mcl-1 Bim block: inhibitors of Bim-Mcl-1 interaction, human. inhibition, % at 10 µM. Q07820. 190,000 tested, 0.1% active. Bead-based flow cytometry, Bim peptide-Mcl-1 binding; in the data active means inhibition above about 40%;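 further: 0% = no compound tracer wells and 100% = peptide blocker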
Target sequence (Q07820 whole entry, looked up): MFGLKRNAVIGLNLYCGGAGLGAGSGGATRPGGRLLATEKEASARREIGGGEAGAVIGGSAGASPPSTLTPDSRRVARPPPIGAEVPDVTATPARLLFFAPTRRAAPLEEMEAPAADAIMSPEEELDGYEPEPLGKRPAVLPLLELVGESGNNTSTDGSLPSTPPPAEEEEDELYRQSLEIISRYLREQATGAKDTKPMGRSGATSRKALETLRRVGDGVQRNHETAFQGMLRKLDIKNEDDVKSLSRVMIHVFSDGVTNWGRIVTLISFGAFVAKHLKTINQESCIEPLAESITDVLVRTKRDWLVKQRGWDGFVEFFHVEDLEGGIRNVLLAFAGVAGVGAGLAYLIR
MCL1-BIM inh: MCL1-BIM-BH3 interaction inhibition (human). Q07820. GST-MCL1 / FITC-Bim-BH3 fluorescence polarization. inhibition, % at 10.9 µM. 320,000 tested, 0.68% active;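 active means inhibition above the mean inhibition of all tested compounds plus 3 SD, set per campaign, cut at about 40% in these data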;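 further: 0% = DMSO wells and 100% = unlabeled Bim-BH3 peptide control; higher means more loss of mP so more displacement of Bim peptide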
Mcl1 Bid PPI: Mcl-1/Bid interaction inhibition; Q07820; TR-FRET Mcl-1/Bid-Dy647 peptide binding, 1536-well; inhibition, % at 21.7 µM; 220,000 tested, 0.97% active; AID 1021;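 active means compounds that cut the binding signal by more than half at the single screening dose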;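 further: His-tagged Mcl-1 with europium anti-His antibody binding Bid BH3 peptide; 0% = Mcl-1 plus peptide wells and 100% = peptide-only wells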
Mcl1 Noxa PPI: disrupts binding of human Mcl-1 to Noxa peptide. Q07820. inhibition, % at 21.7 µM. 220,000 tested, 1.5% active. TR-FRET Mcl-1/Noxa peptide binding, 2 h;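 active means compounds that cut the protein-peptide binding signal by more than 50% relative to plate controls in a single-dose test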;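 further: His-tagged Mcl-1 with rhodamine Noxa BH3 peptide and terbium anti-His antibody; 0% = Mcl-1 plus Noxa peptide wells and 100% = peptide-only wells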
An asterisk follows results filed as active; . = not tested or not shown.

SMILES | RBBP9 inhibitor | EBV gp42 block | Mcl-1 Bim block | MCL1-BIM inh | Mcl1 Bid PPI | Mcl1 Noxa PPI
COc1ccc(/C=N/Nc2ncnc3c2[nH]c2ccccc23)c(OC)c1OC | -7 | 9 | -5 | -9 | 49 | 55*
Oc1ccccc1C=NC1=NN(c2cccc(C(F)(F)F)c2)CC1 | -14 | 113* | . | 6 | -21 | 2
CCN(CC)c1ccc(C=Nc2cccnc2Cl)c(O)c1 | . | . | . | 51* | . | .
Cc1ccccc1CN1CCN(S(C)(=O)=O)CC1 | 3 | -5 | . | -5 | -6 | -1
c1ccc(-c2nnc(OCCN3CCOCC3)c3ccccc23)cc1 | -3 | -29 | 79* | 3 | -13 | 2
COc1ccccc1N1CCN(S(=O)(=O)c2c(C)[nH]c(=O)[nH]c2=O)CC1 | 0 | -4 | -4 | 2 | -70 | 11
O=C(/C(=C(\[O-])c1ccccc1)[n+]1ccc2ccccc2c1)c1ccc(Cl)cc1 | -1 | 67* | 1 | 3 | -67 | 7
COc1cc(/C=C/C(=O)OCC(=O)N(C)CC(=O)Nc2ccc(F)cc2)ccc1OC(F)F | . | . | . | -1 | . | .
C=CCSc1nnc(NC(=O)C23CC4CC(CC(NC(C)=O)(C4)C2)C3)s1 | . | . | . | 0 | . | .
CC(=O)Nc1ccc(S(=O)(=O)N2C(C)CCCC2C)cc1 (configuration not stated) | . | . | . | 11 | . | .
Cc1cc(=O)c2cc3nc(-c4cccnc4)oc3c(Br)c2o1 | 0 | 15 | . | 38 | -52 | 54*
CN(C)S(=O)(=O)c1cccc(NC(=O)c2cccc(S(=O)(=O)N3CCCCC3)c2)c1 | . | . | . | -2 | . | .
CC(=O)c1ccc(N2C(=NC(=O)CCC3CCCC3)SC3CS(=O)(=O)CC32)cc1 (configuration not stated) | . | . | . | 6 | . | .
CC(C)(C)c1cc(CCC(=O)NCc2ccccn2)cc(C(C)(C)C)c1O | . | . | . | 4 | . | .
O=C1c2c(O)cc(O)cc2O[C@@]12c1c(cc(O)c3c1O[C@H](c1ccc(O)cc1)[C@@H](O)C3)O[C@@H]2c1ccc(O)cc1 | -2 | -12 | -2 | 14 | 7 | 66*
COc1ccc(C(=O)NC(C)CCn2cccn2)cc1OC1CCN(C(C)C)CC1 (configuration not stated) | . | . | . | 9 | . | .
NC(=O)CSc1ccc(S(=O)(=O)N2CCOCC2)cn1 | . | . | . | 43* | . | .
O=C(/C=C/c1ccc(Br)cc1)NC(=S)Nc1ccc(S(=O)(=O)Nc2nccs2)cc1 | -12 | 23 | -2 | 7 | 58* | 52*
COc1ccc2cc3c(N)nn(C(=O)Cc4ccc(Cl)cc4)c3nc2c1 | 0 | -19 | 0 | 5 | 66* | 25
COc1ccc(CN(C)C(=O)c2cccc(Oc3ccccc3)c2)c(OC)c1OC | . | . | . | 10 | . | .
CSCCC(NC(=O)COc1ccccc1)C(=O)N(C)Cc1ccc(Cl)cc1Cl (configuration not stated) | . | . | . | 4 | . | .
CNNC(=O)C(=O)NNS(=O)(=O)c1ccccc1 | 5 | 1 | -1 | 3 | 86* | -3
CCOc1ccccc1-n1nnnc1SCC(=O)NC(=O)NCc1ccco1 | 0 | -2 | 2 | 4 | -83 | 53*
COc1ccc(C2CC(c3ccccc3)n3nc(NC(=O)c4cccs4)nc3N2)cc1 (configuration not stated) | -10 | 69* | 0 | 6 | 7 | -39
COc1cc2c(cc1OC)-c1cc(NCc3ccccn3)nc(=O)n1CC2 | 1 | -3 | 10 | 5 | 98* | 38
SMILES | RBBP9 inhibitor | EBV gp42 block | Mcl-1 Bim block | MCL1-BIM inh | Mcl1 Bid PPI | Mcl1 Noxa PPI
CN(C)/C=C/C(=O)c1ccc(C(F)(F)F)cc1F | -4 | -4 | 100* | 1 | -23 | 20
CCCc1nc2c(C)ccc(C)c2c(N)c1CC | -5 | -22 | 0 | 6 | 58* | 22
COC(=O)c1cc(Br)ccc1NC(=O)Nc1ccccc1 | -4 | 3 | -6 | 2 | -5 | 73*
Cn1c(O)c(C2=c3ccccc3=NC2=O)[nH]c1=S | -1 | -19 | 2 | 26 | -39 | 23
CC(C)(C)NC(=O)COc1coc(CN2CCN(Cc3ccccc3)CC2)cc1=O | . | . | . | 12 | . | .
C=CCn1c(SCC(=O)Nc2sccc2C(N)=O)nc2sc(C)c(C)c2c1=O | -2 | -16 | -3 | 3 | 52* | 3
C=CCC1(NC(C)c2ccccc2)CCCCC1 (configuration not stated) | -1 | -21 | 1 | 11 | -28 | -4
Clc1ccc2c(N/N=C/c3cccc(Br)c3)ccnc2c1 | -10 | -26 | 10 | -28 | 60* | 47
Cc1cccc(C(=O)N2CC(=O)Nc3ccc(F)cc3C2c2ccc(F)cc2)c1 (configuration not stated) | . | . | . | 7 | . | .
CCOC(=O)C(Cc1ccccc1)C(=O)Nc1cccc(C)c1 (configuration not stated) | -6 | -7 | -2 | 10 | -15 | -8
COc1cccc2c(SCC(=O)N/N=C/c3ccccc3)cc(C)nc12 | 0 | -12 | 16 | 0 | 1 | 13
C=CCNc1ncnc2c1[nH]c1ccc(C)cc12 | 0 | -14 | -1 | 10 | -6 | 26
Cc1ccc(N2C(=O)N(CC(=O)Nc3ccc(C)c(C)c3)C(=O)C2C)cc1 (configuration not stated) | . | . | . | -12 | . | .
O=C(NCCCn1ccnc1)c1ccccc1Cl | . | . | . | 2 | . | .
CCN(CC)c1ccc(NC(=O)COC(=O)/C=C/c2nc3ccccc3s2)cc1 | -8 | -23 | 0 | 2 | -3 | 56*
CCc1ccc(NC(=O)COn2nnc3ccc(S(=O)(=O)N(C)C)cc32)cc1 | -1 | -8 | -1 | -4 | -10 | 12
CCOC(=O)c1c(NC(C)=O)sc2c(O)c(Br)cc(Br)c12 | 11 | -13 | -3 | 27 | -15 | 84*
O=c1c(O)c(-c2cccs2)oc2ccc(Cl)cc12 | 2 | 30 | 6 | 42* | -31 | -31
CC(=O)c1cc(C#N)c(SCc2ccccn2)nc1C | 0 | -2 | . | -1 | -27 | 88*
O=C(NCCCO)c1ccc2nc(-c3ccco3)c(-c3ccco3)nc2c1 | 9 | -6 | 18 | . | -19 | 91*
O=C(c1cccs1)[C@@H]1[C@@H]2C(=O)N(Cc3ccc4c(c3)OCO4)C(=O)[C@@H]2C2c3ccccc3C=CN21 (some centres not stated) | -5 | 11 | -3 | 43* | -75 | -7
Cc1cccc(C(=O)Nc2ccnc(-c3cccnc3)n2)c1 | 1 | -8 | -2 | -1 | 91* | 6
C#CCOCCOCCOCCNc1nc(N2CCN(C(=O)[C@H](Cc3ccc(O)cc3)n3cc([C@@H](N)C(C)CC)nn3)CC2)nc(N2CCN(C(=O)[C@H](Cc3cc4ccccc4[nH]3)n3cc([C@@H](N)C(C)CC)nn3)CC2)n1 (some centres not stated) | 1 | -17 | -2 | 0 | 69* | 44
O=c1[nH]c(CN2CCN(c3ccccc3O)CC2)nc2scc(-c3ccccc3Cl)c12 | -7 | -7 | . | -7 | -21 | 14
CCCNC(=O)c1csc2c1CCCCC2 | 0 | 1 | -6 | 5 | -16 | 8
COc1ccc(OC(=O)c2ccncc2)cc1 | -3 | -9 | 0 | 7 | 99* | 6
